In ChEMBL document CHEMBL1141660, “Synthesis and antimycobacterial evaluation of substituted pyrazinecarboxamides” (Eur J Med Chem, 2008):
In brackets after ≈: the same amount, converted by molar mass.

Key:
[1] = tested on: Mycobacterium tuberculosis; assay: Antimicrobial activity against Mycobacterium tuberculosis H37Rv ATCC 27294 at 6.25 ug/mL by microplate alamar blue assay; type: functional
[2] = Inhibition of photosynthetic electron transport in Spinacia oleracea chloroplasts assessed as photoreduction of 2,6-dicholorophenol-indophenol measured by decrease in oxygen evolution rate; type: functional
Outline: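 Chloroplast suspension (chlorophyll 30 mg/L) in 0.02 mol/L phosphate buffer, pH 7.2, with 0.4 mol/L sucrose, 0.005 mol/L MgCl2 and 0.015 mol/L NaCl. Samples were lit by a halogen lamp (~100 W/m², 10 cm, 4-cm water filter) at 22 °C. Electron transport was followed as DCPIP photoreduction. IC50 is the molar concentration halving oxygen evolution versus the untreated control.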

[3] = tested on: Chlorella vulgaris; assay: Antialagal activity against Chlorella vulgaris Beji assessed as reduction in chlorophyll content after 7 days at 0.83 to 100 umol/L; type: functional; parameters: scale not given: the % may be the effect or the level left
Outline: (§1)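 Chlorella cultures with compound added from DMSO (final ≤0.25%), against controls carrying the same DMSO level. Chlorophyll content was read relative to the control. Results are given either as IC50 (concentration giving a 50% drop in chlorophyll) or as percent of control across the 0.83–100 concentration range, with S.D.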

[4] = tested on: Chlorella vulgaris; assay: Antialagal activity against Chlorella vulgaris Beji assessed as reduction in chlorophyll content after 7 days; type: functional, organism-based; conditions: 168 h; outline: as §1
[5] = tested on: Mycobacterium tuberculosis; assay: Antimicrobial activity against Mycobacterium tuberculosis H37Rv ATCC 27294 by microplate alamar blue assay; type: functional
[6] = tested on: Vero; assay: Cytotoxicity against african green monkey Vero cells after 72 hrs by MTT assay; type: cell-based; conditions: Chlorocebus sabaeus
Outline: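 Secondary screen in VERO cells. Viability was read with the CellTiter 96 non-radioactive cell proliferation assay.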

[7] = Selectivity index, ratio of MIC Mycobacterium tuberculosis H37Rv ATCC 27294 to IC50 for african green monkey Vero cells; type: functional
[8] = tested on: Trichophyton mentagrophytes; assay: Antifungal activity against Trichophyton mentagrophytes after 72 hrs; type: functional
[9] = tested on: Trichophyton mentagrophytes; assay: Antifungal activity against Trichophyton mentagrophytes after 120 hrs; type: functional

Compound | inhibition at 6.25 µg/mL [1] | IC50 [2] | Activity [3] | IC50 [4] | MIC [5] | IC50 [6] | Ratio [7] | MIC [8] | MIC [9]
Cc1ccc(NC(=O)c2cnc(C(C)(C)C)c(Cl)n2)cc1 | 0% | 73 µM | 92.9% |  |  |  |  |  | 
Cc1ccc(NC(=O)c2cnccn2)cc1 | 86% | 1480 µM |  | 70.9 µM |  |  |  |  | 
O=C(Nc1cc(O)ccc1Cl)c1cncc(Cl)n1 | 15% | 624 µM | 103% |  |  |  |  |  | 
CC(C)(C)c1ncc(C(=O)Nc2ccc(F)cc2)nc1Cl | 15% | 103 µM | 101.6% |  |  |  |  |  | 
CC(C)(C)c1ncc(C(=O)Nc2cccc(C(F)(F)F)c2)nc1Cl | 95% | 173 µM | 90.1% |  | 3.13 µg/mL (≈ 8.75 µM) | > 10 µg/mL | >3.2 |  | 
O=C(Nc1ccc(F)cc1)c1cncc(Cl)n1 | 44% | 384 µM |  | 32.3 µM |  |  |  |  | 
O=C(Nc1cccc(C(F)(F)F)c1)c1cncc(Cl)n1 | 77% | 229 µM |  | 12.1 µM |  |  |  |  | 
Cc1ccc(NC(=O)c2cncc(Cl)n2)cc1 | 71% | 1520 µM |  | 37.4 µM |  |  |  |  | 
CC(C)(C)c1cnc(C(=O)Nc2cc(O)ccc2Cl)cn1 | 0% |  | 122% |  |  |  |  |  | 
CC(C)(C)c1cnc(C(=O)Nc2ccc(F)cc2)cn1 | 25% | 524 µM | 94.5% |  |  |  |  |  | 
O=C(Nc1cc(O)ccc1Cl)c1cnccn1 | 0% | 722 µM | 97.1% |  |  |  |  |  | 
O=C(Nc1ccc(F)cc1)c1cnccn1 | 0% | 480 µM | 89.9% |  |  |  |  |  | 
O=C(Nc1ccccc1C(F)(F)F)c1cnccn1 | 31% | 376 µM | 91.7% |  |  |  |  |  | 
CC(C)(C)c1cnc(C(=O)Nc2ccccc2C(F)(F)F)cn1 | 7% | 55 µM |  | 32.9 µM |  |  |  |  | 
Cc1ccc(NC(=O)c2cnc(C(C)(C)C)cn2)cc1 | 61% | 164 µM | 91.8% |  |  |  |  |  | 
O=C(Nc1cccc(C(F)(F)F)c1)c1cnccn1 | 99% | 130 µM | 91.5% |  | 6.25 µg/mL (≈ 23.4 µM) | > 62.5 µg/mL | >10 |  | 
CC(C)(C)c1ncc(C(=O)Nc2ccccc2C(F)(F)F)nc1Cl | 6% | 205 µM | 94.4% |  |  |  |  |  | 
O=C(Nc1ccccc1C(F)(F)F)c1cncc(Cl)n1 | 26% | 557 µM | 87.8% |  |  |  |  |  | 
CC(C)(C)c1ncc(C(=O)Nc2cc(O)ccc2Cl)nc1Cl | 0% | 625 µM | 98% |  |  |  |  |  | 
CC(C)(C)c1cnc(C(=O)Nc2cccc(C(F)(F)F)c2)cn1 | 23% | 283 µM | 85.2% |  |  |  |  | 62.5 µM (≈ 20.2 µg/mL) | 62.5 µM (≈ 20.2 µg/mL)
CN(C)C(=O)Nc1ccc(Cl)c(Cl)c1 [DCMU] |  | 1.9 µM |  | 7.3 µM |  |  |  |  | 
NC(=O)c1cnccn1 [PYRAZINAMIDE] |  |  |  |  | 12.5 µg/mL (≈ 102 µM) |  |  |  | 
